The text below walks through data of ChEMBL document CHEMBL1131621, “Synthesis and activity of dipeptides, linked to targeting ligands, as specific NK cell enhancers” (1998).

Calls of active or inactive are those of the source. No cut-off for these calls is given here. Where a SMILES comes first, the peptide text is derived from it. [ ]: non-standard residue; d: D form.

The nature of test [1]: In vitro Natural Killer cell activity (Activation of murine splenocyte NK cells by its ability to lyze YAC-1 target cells in chromium release assay) relative to interleukin 2 at 10E-6 to 10E-12 M conc; Range 21-40%. In kind it is functional, Mus musculus. Summed up: (§1)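 Spleens from female C57BL/6 (H-2b) mice, 6–8 weeks old, homogenized in RPMI 1640 with 10% FCS and 2 mM L-glutamine. Mononuclear cells isolated on a Lympholyte M gradient (800g, 20 min), washed in PBS, viability checked by trypan blue. 5×10^5 splenocytes with compound incubated 4 h with 5×10^3 51Cr-labelled YAC-1 cells; % specific lysis from released chromium. Compounds tested at 10^-4–10^-12 M. Peak activity scored relative to IL 2 (100%) in 20% bands. Actives run 2–5 times, inactives once.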

The nature of test [2]: In vitro Natural Killer cell activity (Activation of murine splenocyte NK cells by its ability to lyze YAC-1 target cells in chromium release assay) relative to interleukin 2; Range 0-20%. In kind it is functional, Mus musculus. Summed up: as §1
A short description of test [3]: In vitro Natural Killer cell activity (Activation of murine splenocyte NK cells by its ability to lyze YAC-1 target cells in chromium release assay) relative to interleukin 2 at 10E-4 to 10E-12 M conc. In kind it is functional, Mus musculus. Put shortly:
as §1

A short description of test [4]: In vitro Natural Killer cell activity (Activation of murine splenocyte NK cells by its ability to lyze YAC-1 target cells in chromium release assay) relative to interleukin 2 at 10e-4; Range 101-120%.
A short description of test [5]: In vitro Natural Killer cell activity (Activation of murine splenocyte NK cells by its ability to lyze YAC-1 target cells in chromium release assay) relative to interleukin 2 at 10E-8 to 10E-12 M conc; Range 41-60%. In kind it is functional, Mus musculus. Summed up: as §1
Test [6] is filed under the species Mus musculus. The test is described as follows: Peak or the range of peak activity relative to positive IL 2 control; Range 10e-12-10e-4. In kind it is functional. Put shortly: as §1
The nature of test [7]: In vitro Natural Killer cell activity (Activation of murine splenocyte NK cells by its ability to lyze YAC-1 target cells in chromium release assay) relative to interleukin 2 at 10E-4 to 10E-12 M conc; Range 41-60%. In kind it is functional, Mus musculus. Put shortly: as §1
A short description of test [8]: In vitro Natural Killer cell activity (Activation of murine splenocyte NK cells by its ability to lyze YAC-1 target cells in chromium release assay) relative to interleukin 2 at 10E-4 to 10E-8 M conc; Range 21-40%. In kind it is functional, Mus musculus. Put shortly:
as §1

A short description of test [9]: In vitro Natural Killer cell activity (Activation of murine splenocyte NK cells by its ability to lyze YAC-1 target cells in chromium release assay) relative to interleukin 2 at 10E-4 to 10E-12 M conc; Range […]. In kind it is functional, Mus musculus. Put shortly: as §1
For test [10], the species on record is Mus musculus. The test is described as follows: Peak or the range of peak activity relative to positive IL 2 control; Range 10e-12-10e-6. In kind it is functional. Summed up:
as §1

Test [11] in a line: In vitro Natural Killer cell activity (Activation of murine splenocyte NK cells by its ability to lyze YAC-1 target cells in chromium release assay) relative to interleukin 2 at 10E-4 to 10E-12 M conc; Range 81-100%. In kind it is functional, Mus musculus. Summed up: as §1
Test [12] in a line: In vitro Natural Killer cell activity (Activation of murine splenocyte NK cells by its ability to lyze YAC-1 target cells in chromium release assay) relative to interleukin 2 at 10E-4 to 10E-12 M conc; Range 21-40%. In kind it is functional, Mus musculus. Put shortly:
as §1

The species named for test [13] is Mus musculus. As to the kind of experiment: Peak or the range of peak activity relative to positive IL 2 control; Range 10e-12-10e-7. In kind it is functional. Put shortly: as §1
Test [14] can be described thus: In vitro Natural Killer cell activity (Activation of murine splenocyte NK cells by its ability to lyze YAC-1 target cells in chromium release assay) relative to interleukin 2 at 10E-4 to […] conc; Range 101-120%. In kind it is functional, Mus musculus. Put shortly:
as §1

For test [15], the system named is Mus musculus. As to the kind of experiment: Antimetastatic effect in lungs of C57BL/6 mice injected iv on day 0 with 250000 B16 melanoma cells and a dose of 0 mg/kg of compound in exp 1. In kind it is functional, Lung. Summed up: (§2)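 Female C57BL/6 mice, 6–8 weeks old, given 2.5×10^5 B16F10 melanoma cells iv on day 0. Sacrifice on day 24; lungs fixed and surface tumour colonies counted. Mean ± SEM; n = 8 in exp 1, n = 4 in exp 2.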

Test [16] concerns Mus musculus. The test is described as follows: Antimetastatic effect in lungs of C57BL/6 mice injected iv on day 0 with 250000 B16 melanoma cells and a dose of 0 mg/kg of compound in exp 2. In kind it is functional, Lung. Summed up: as §2
Test [17] deals with Mus musculus. As to the kind of experiment: Antimetastatic effect in lungs of C57BL/6 mice injected iv on day 0 with 250000 B16 melanoma cells and a dose of 25 mg/kg of compound in exp 2. In kind it is functional, Lung. Put shortly:
as §2

The species entered for test [18] is Mus musculus. The test is described as follows: The compound was tested in vitro for mixed lymphocyte reaction against murine splenocytes; No effect. In kind it is functional.
For test [19], the species on record is Homo sapiens. As to the kind of experiment: Iin vitro NK cell cytolytic activity (K 562 target) using human PBML; Range 81-100%. In kind it is functional. Summed up: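 PBML isolated from heparinized human blood by Ficoll-Hypaque density gradient centrifugation. For the NK assay (K562 targets), activity is scored relative to an IL 2 control.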
The species entered for test [20] is Mus musculus. The test is described as follows: The compound was tested in vitro for respiratory burst against murine whole blood; No effect. In kind it is functional.
The species entered for test [21] is Mus musculus. As to the kind of experiment: The compound was tested in vitro for T cell proliferation (PHA, ConA) against murine splenocytes; No effect. In kind it is functional.
The species entered for test [22] is Mus musculus. The test is described as follows: The compound was tested in vitro for B cell proliferation (PWM, LPS) against murine splenocytes; No effect. In kind it is functional.
Test [23] is filed under the species Homo sapiens. The test is described as follows: The compound was tested in vitro for phagocytotic activity against human PBML; No effect. In kind it is functional.
Test [24] relates to Mus musculus. As to the kind of experiment: Antimetastatic effect in lungs of C57BL/6 mice injected iv on day 0 with 250000 B16 melanoma cells and a dose of 50 mg/kg of compound in exp 2. In kind it is functional, Lung. Summed up:
as §2

Test [25] is filed under the species Mus musculus. As to the kind of experiment: The compound was tested in vitro for phagocytotic activity against murine whole blood; No effect. In kind it is functional.
Test [26] is filed under the species Homo sapiens. The test is described as follows: The compound was tested in vitro for respiratory burst against human PBML; No effect. In kind it is functional.
The species entered for test [27] is Mus musculus. As to the kind of experiment: In vitro for cytotoxic T lymphocyte activity against murine splenocytes; Range 21-40% of IL 2. In kind it is functional.
Test [28] deals with Mus musculus. As to the kind of experiment: Antimetastatic effect in lungs of C57BL/6 mice injected iv on day 0 with 250000 B16 melanoma cells and a dose of 25 mg/kg of compound in exp 1. In kind it is functional, Lung. Summed up:
as §2

In the case of `CC[C@H](C)[C@H](N)C(=O)N1CCC[C@H]1C(=O)NCCCCCCO`, the Stimulation in test [1] is 21%.

For the compound `C[C@@H](N)C(=O)N[C@@H](CCC(N)=O)C(=O)NCCCCCCCl`, the Stimulation in test [2] is given as 0%.

Consider `CC1OC(OCCCCCCNC(=O)[C@@H](CCC(N)=O)NC(=O)[C@H](C)N)C(O)C(O)C1O` (stereo partly specified), for which the Stimulation in test [3] is on record as 0%.

For `CN[C@H](C(=O)NCCCCCCOC1OC(C)C(O)C(O)C1O)c1ccc(C(=O)O)[nH]1` (stereo partly specified), the Stimulation in [3] worked out at 0%.

Consider `C[C@@H](N)C(=O)N[C@@H](CCC(N)=O)C(=O)NCCCCCCN`, for which the Stimulation in test [4] is 101%.

For `CC1OC(SCCCCCCNC(=O)[C@H](CCC(N)=O)NC(=O)[C@@H](C)N)C(O)C(O)C1O` (stereo partly specified), the Stimulation in [5] turned out to be 41%.

The compound `CC1OC(OCCCCCCNC(=O)[C@H](CCC(=O)O)NC(=O)[C@@H](C)N)C(O)C(O)C1O` (stereo partly specified) had a Concentration in the test filed under Mus musculus [6] of 10 pM. The compound further returned a Stimulation in [7] of 41%.

On to `CC1OC(OCCCCCCNC(=O)[C@@H]2CCC(=O)N2)C(O)C(O)C1O` (stereo partly specified), for which the Stimulation in test [3] worked out at 0%.

`CC1OC(OCCCCCCCCCCCCNC(=O)[C@H](CCC(N)=O)NC(=O)[C@@H](C)N)C(O)C(O)C1O` (stereo partly specified) showed a Stimulation in [8] of 21%.

As for `C[C@H](N)C(=O)N1CCC[C@H]1C(=O)NCCCCCCO`, in test [2], the Stimulation is 0%.

Consider `CC1OC(OCCCCCCn2cnc3c(N(C)C)ncnc32)C(O)C(O)C1O` (stereo unspecified), for which the Stimulation in [9] is 81%. Also, the Concentration in the test filed under Mus musculus [10] was found to be 10 pM.

For `C[C@@H](N)C(=O)N[C@@H](CCC(N)=O)C(=O)NCCCCCCO[C@H]1O[C@H](CO)[C@H](O)[C@@H](O)[C@H]1O`, in [11], the Stimulation is 0%.

In test [3], `CC[C@@H](C)[C@H](N)C(=O)N1CCC[C@H]1C(=O)NCCCCCCOC1OC(C)C(O)C(O)C1O` (stereo partly specified) registered a Stimulation of 0%.

For the compound `CC1OC(OCCCCCCNC(=O)CNC(=O)[C@@H](C)N)C(O)C(O)C1O` (stereo partly specified), the Stimulation in test [3] is listed as 0%.

`C[C@H](N)C(=O)N[C@H](CCC(N)=O)C(=O)NCCCCCCO` registered a Stimulation in [5] of 41%.

`CC1OC(OCCCCCCNC(=O)[C@H](CCCCNC(=O)[C@H](CCC(N)=O)NC(=O)[C@@H](C)N)NC(=O)[C@H](CCC(N)=O)NC(=O)[C@@H](C)N)C(O)C(O)C1O` (stereo partly specified) returned a Stimulation in test [12] of 21%.

Compound `CC1OC(OCCCCCCNC(=O)[C@H](CCCN)NC(=O)[C@@H](C)N)C(O)C(O)C1O` (stereo partly specified) came in with a Stimulation in test [3] of 0%.

`CC1OC(OCCCCCCNC(=O)[C@H](CCC(N)=O)NC(=O)[C@@H](C)N)C(O)C(O)C1O` (stereo partly specified) yielded a Concentration in the test listed under Mus musculus [13] of 10 pM. Besides, the Stimulation in test [14] came to 101%. Also, the “No. of lung colonies” value in the test on Mus musculus [15] was determined as 142; with Mus musculus [16], 101; in the test on Mus musculus [17], 86; in the test on Mus musculus [24] it was 60; in the test on Mus musculus [28], 109. Besides, the outcome in the test filed under Mus musculus [18], in the test filed under Mus musculus [20], in the test filed under Mus musculus [21], in the test listed under Mus musculus [22], in the test filed under Homo sapiens [23] and in the test listed under Mus musculus [25] was inactive. In the test listed under Homo sapiens [26], the outcome was inactive. Also, the Activity in the test filed under Homo sapiens [19] was 81%; in the test filed under Mus musculus [27], 21%.

In turn, `C[C@@H](N)C(=O)N[C@@H](CCC(N)=O)C(=O)O` (H-[dA]-Gln-OH) came in with a Stimulation in test [2] of 0%.
